# The list is not random: actives were taken first. Their share in the collection is about 1.9%.
# APJ agonist: agonists of human apelin receptor APJ, primary screen, CHO-K1 cells, PathHunter beta-arrestin, luminescence; P35414; 0% DMSO wells, 100% apelin; activation, % at 20 µM; 330,000 tested, 0.11% active; AID 2520, 2010;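 active = activation more than six SD over the plate average, tested at 20 µM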
#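 Assay system – PathHunter CHO-K1 APJ (AGTRL-1) beta-arrestin reporter cells · Compound – one dose, 20 µM compound, 1% DMSO · Timing – compound 90 min 25 °C, reagent 1 h · Measured by – luminescence from split beta-galactosidase complementation, Galacton Star/Emerald II substrate · Measure – beta-arrestin recruitment to APJ as agonist activity, luminescent signal · Benchmarks – DMSO vs Apelin-13 10 nM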
# TAG inh: inhibitors of triacylglycerol accumulation, primary screen, cell-based, uHTS, fluorescence, H9c2 | AID 651582, 2012 | 230,000 tested, 0.66% active | H9c2 cells, Nile Red lipid (TAG) fluorescence; cells loaded with 200 µM oleic acid | inhibition, % at 12.5 µM;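 active = pattern-corrected inhibition of lipid staining of at least 50% with the nuclear-stain viability signal not falling by more than 50%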
# CCR6 antag: CCR6 receptor antagonists, primary screen, cell-based, CHO-K1, luminescence, beta-arrestin, uHTS. C-C chemokine receptor type 6 (Homo sapiens), P51684. CHO-K1 CCR6 PathHunter beta-arrestin, CCL20-stimulated. AID 493098, 2011. 340,000 tested, 0.49% active. inhibition, % at 20 µM;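 active = compounds whose inhibition of the agonist-driven luminescence signal at 20 µM reaches about 50%, limit read from the data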;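 also: cells stimulated with CCL20 at 14 nM final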
# EBI2 block: EBI2 receptor antagonists, beta-arrestin recruitment, primary screen, cell-based, luminescence, 7a,25-OHC stimulation, uHTS. G-protein coupled receptor 183 (Homo sapiens), P32249. inhibition, % at 5 µM. 360,000 tested, 0.81% active. 7a,25-OHC stimulated; in the data active = inhibition above about 38%;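 also: enzyme fragment complementation signal reports receptor beta-arrestin coupling in cells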
# APJ antag: antagonists of human apelin receptor APJ, primary screen, CHO-K1 cells, beta-arrestin complementation, luminescence. P35414. inhibition, % at 20 µM. 330,000 tested, 0.32% active. AID 2521, 2010;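 active = inhibition above about 40% at 20 µM, limit read from the data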;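 also: cells challenged with 10 nM apelin-13 agonist together with compound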
# CXCR6 block: CXCR6 receptor inhibitors, primary screen, cell-based, beta-arrestin, luminescence, CHO-K1 PathHunter, 1536-well; inhibition, % at 20 µM; 360,000 tested, 0.36% active; AID 602244, 2012; in the data active = inhibition above about 34%, passing the limit was not always enough;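 also: antagonist mode with CXCL16 agonist at 10 nM final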
# Target sequence (O00574 whole entry, looked up): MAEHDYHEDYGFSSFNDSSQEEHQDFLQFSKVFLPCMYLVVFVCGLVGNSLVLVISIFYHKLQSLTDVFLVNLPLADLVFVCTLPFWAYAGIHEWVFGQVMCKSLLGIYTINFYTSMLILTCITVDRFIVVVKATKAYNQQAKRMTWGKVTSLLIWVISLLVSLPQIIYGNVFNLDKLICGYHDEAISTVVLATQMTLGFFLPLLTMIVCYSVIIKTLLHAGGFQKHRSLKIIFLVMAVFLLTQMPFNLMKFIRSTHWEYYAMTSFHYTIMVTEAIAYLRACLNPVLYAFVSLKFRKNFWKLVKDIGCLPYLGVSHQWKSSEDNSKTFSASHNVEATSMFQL
# A number is an active result; – = inactive; · = no result shown.
SMILES,APJ agonist,TAG inh,CCR6 antag,EBI2 block,APJ antag,CXCR6 block
COc1ccc2c(c1)c1ccc3c(c1n2C)C(=O)C=CC3=O,–,·,106,–,44,79
CC(C)CN(C(=O)c1cccc(Cl)c1)c1c(N)n(Cc2ccccc2)c(=O)[nH]c1=O,–,–,–,–,–,–
COc1ccc(-n2nc3c(N4CCC(C(=O)NCc5ccccc5C)CC4)nnc(C)c3c2C)cc1,–,·,51.5,–,–,–
COc1cc2sc(-c3ccccc3OC)c(-c3ccc(OCCN4CCCCC4)cc3)c2cc1OC,–,81.2,–,–,–,–
CCOC(=O)c1ccc(S(=O)(=O)N2CCN(CC(O)COc3ccc(C#N)cc3)CC2)cc1 (centres undefined),–,·,–,49.7,–,–
Oc1ccc(CN2CCc3ccccc3C2)c2cccnc12,–,·,–,67.1,–,–
O=C(NN=Cc1c(O)ccc2ccccc12)c1ccc2c(c1)OCO2,–,–,–,–,–,–
CC(C)C[C@@H](CN1CCC[C@H]1CN1C(=O)C(=O)NC[C@@H]1Cc1ccc(O)cc1)N1C[C@H](Cc2ccc(O)cc2)N(CC2CCCCCC2)C(=O)C1=O,·,·,·,–,·,–
CCC(=O)N1CCC2(CC1)Oc1ccc(F)cc1C(=O)C21CC(c2ccccc2)=NO1 (centres undefined),–,–,–,–,–,–
COCCn1c(SCC(=O)N2CCCC2=O)nnc1-c1ccncc1,·,–,·,–,·,–
COc1ccc(Oc2nc(-c3ccncc3)nc3ccccc23)cc1,–,–,–,–,–,–
COc1cc(N2C(=O)C=CC2=O)c(OC)cc1Cl,–,–,·,–,–,75
CCCCNC(=O)c1nc(C2CCN(S(=O)(=O)c3cccc(C(F)(F)F)c3)CC2)oc1-c1cccc(C(F)(F)F)c1,·,·,·,–,·,–
CCN(CC)c1ccc(-c2nn3c(-c4n[nH]c5c4CCC5)nnc3s2)cc1,–,57,–,–,–,–
CSc1nc2nc(Cl)c(Cl)nc2[nH]1,·,–,·,–,·,–
Cc1cccc(N2CCN(C(=O)c3cc4cc(F)ccc4[nH]3)CC2)c1C,–,·,–,92,–,–
CCOC(=O)COc1ccc(/C=C/[N+](=O)[O-])c(OCC(=O)OCC)c1,–,·,55,–,–,–
COc1ccccc1-c1nnc(Nc2nc3c(OC)cccc3s2)o1,–,67,–,–,–,–
CN(C)c1ccc(/C=N/N=C2/NC(=O)/C(=C/c3ccc([N+](=O)[O-])cc3)S2)cc1,–,–,52.6,–,–,–
N#Cc1ccc(-c2cccnc2)nc1SCC(=O)c1ccccc1,–,–,–,39.6,–,–
O=S(=O)(/C(=C\c1ccc(C(F)(F)F)cc1)c1nc2ccccc2[nH]1)c1ccccc1,·,–,·,45,·,–
Cc1ccc([N+](=O)[O-])c(NC(=O)COC(=O)C2CC3CCCC(C2)C3=O)c1C (centres undefined),–,–,–,–,–,–
N#CC(C#N)=C1C=CC=CN1/C(=C\c1ccco1)C(=O)c1ccc(Br)cc1,·,·,104,77,·,103
O=C(O)c1cccc(Nc2ccc3nonc3c2[N+](=O)[O-])c1,–,–,–,–,–,–
CN1CCC(N(C)C(=O)c2ccc(Cl)c(S(=O)(=O)N(C)c3ccc(Cl)cc3)c2)CC1,–,–,–,–,–,–
SMILES,APJ agonist,TAG inh,CCR6 antag,EBI2 block,APJ antag,CXCR6 block
CC(C)(C)C1CCC(=NNC(=S)NCc2ccccc2)CC1 (centres undefined),–,–,52,–,–,–
COc1cc(/C=C2/C(=O)N(c3ccc([N+](=O)[O-])cc3)N=C2N2CCOCC2)ccc1O,–,–,55.2,–,–,–
COc1ccc(C(=O)CNc2ccc(C)cc2C)cc1,–,–,79,–,–,43
CC(=O)Nc1ccc(NC(=O)COC(=O)c2cc([N+](=O)[O-])ccc2N2CCOCC2)cc1,–,–,–,–,–,–
Oc1c(C(Nc2nccs2)c2ccc(C(F)(F)F)cc2)ccc2cccnc12 (centres undefined),·,60,–,–,·,–
CCCN1C(=O)/C(=C2\SC(=S)N(c3c(C)n(C)n(-c4ccccc4)c3=O)C2=O)c2ccccc21,–,·,51,·,–,·
O=C1C=CC(=O)c2c(O)c(N3CCN(CCOCCO)CC3)c(Br)c(O)c21,·,100.7,112.2,–,·,75.6
CC(=O)Nc1nc(C)c(-c2csc(Nc3cccc([N+](=O)[O-])c3)n2)s1,–,·,–,–,–,–
Cc1ccc(NC(=O)c2cc([N+](=O)[O-])ccc2N2CCCC2)cc1,–,–,–,–,–,–
CC1=NN(C(=O)c2ccccc2Cl)C(O)(c2ccccc2)C1 (centres undefined),–,·,–,–,–,–
O=C1CCc2cc(S(=O)(=O)Nc3ccccc3)cc3c2N1CCC3,–,–,–,–,–,–
CCO[C@H]1OC(C(N)=O)=C[C@@H](C2CC2)[C@@H]1CCCO,–,·,–,·,–,·
O=C1CCC2(CCCC2)c2ccccc21,·,–,·,–,·,–
O=C(/C(=C/c1ccc(Cl)cc1)c1nc2ccccc2[nH]1)c1ccccc1,–,–,–,50.3,–,–
O=C(Nc1ccccc1)N1CCCC(c2nc(-c3ccc(F)cc3)no2)C1 (centres undefined),–,–,–,–,–,–
O=C1ON=C(c2ccccc2)/C1=C/c1ccc(O)cc1,–,·,–,–,–,46.3
COc1ccccc1N(CC(=O)NCCSc1ccccc1)S(C)(=O)=O,–,·,–,–,–,–
O=C(N/C(=C/c1ccc(Cl)cc1)c1nc2ccccc2[nH]1)c1ccco1,–,·,–,–,–,–
COc1ccc(NC(=O)N(C)[C@H]2C[C@H]3c4[nH]c5ccc(-c6ccc(OC)cc6)cc5c4CCN3C[C@H]2[C@H](C)O)cc1,·,–,·,–,·,–
O=[N+]([O-])c1cc(Cc2ccccc2)cc(C=Nc2ccc(N3CCOCC3)cc2)c1O,·,·,55,–,·,43
O=C(CSc1nnc(CNc2ccc(F)cc2)o1)N1c2ccccc2Sc2ccccc21,–,·,–,–,–,–
N#CC1=C(N)C(C#N)(C#N)C(c2ccncc2)C2CN(C(=O)OCc3ccccc3)CC=C12 (centres undefined),–,–,56,–,–,–
CCCN(C(=O)CSCc1ccc(C)cc1)c1c(N)n(Cc2ccccc2)c(=O)[nH]c1=O,·,–,·,–,·,–
CC(NC(=O)COC(=O)/C=C/c1cccc(F)c1)c1ccccc1 (centres undefined),–,–,–,–,–,–
O=C(COC(=O)c1ccccc1C(=O)c1ccc(Cl)c([N+](=O)[O-])c1)NC1CCCCCC1,–,·,–,53.0,–,–
